In ChEMBL document CHEMBL1143195, “Novel sulfonanilide analogs decrease aromatase activity in breast cancer cells: synthesis, biological evaluation, and ligand-based pharmacophore identification” (J Med Chem, 2008):
Active and inactive are the calls of the source. No cut-off for these calls is given here.

Biological target: T1, Aromatase (Homo sapiens, UniProt P11511)
T1 sequence (P11511 whole entry): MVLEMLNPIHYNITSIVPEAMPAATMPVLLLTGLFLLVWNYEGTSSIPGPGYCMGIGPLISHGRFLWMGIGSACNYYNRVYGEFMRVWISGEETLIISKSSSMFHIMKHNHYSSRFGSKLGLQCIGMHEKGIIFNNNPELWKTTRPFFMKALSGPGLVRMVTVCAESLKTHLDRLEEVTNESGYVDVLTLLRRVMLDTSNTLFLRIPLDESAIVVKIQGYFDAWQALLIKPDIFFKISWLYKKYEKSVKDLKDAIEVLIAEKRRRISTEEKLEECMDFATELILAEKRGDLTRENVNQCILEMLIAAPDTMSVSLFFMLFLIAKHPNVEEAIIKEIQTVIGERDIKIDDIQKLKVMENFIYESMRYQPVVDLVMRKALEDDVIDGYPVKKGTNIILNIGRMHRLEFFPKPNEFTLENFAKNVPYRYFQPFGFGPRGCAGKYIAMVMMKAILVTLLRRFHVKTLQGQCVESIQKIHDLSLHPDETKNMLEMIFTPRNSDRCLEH
Assay: Inhibition of aromatase in human SKBR3 cells by tritiated water release assay
Type: cell-based
Settings: sk-br-3
Procedure, shortened: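 Subconfluent SK-BR-3 cells were switched to defined DMEM/F12 (human albumin, transferrin, insulin) and treated 24 h at five concentrations in triplicate (0.1% DMSO vehicle). They were then incubated 3 h with 100 nM [1β-3H]-androstenedione. TCA-precipitated medium was chloroform-extracted and charcoal-treated, and 3H2O counted as pmol/h/10^6 cells, normalized by DNA assay. IC50 was taken from sigmoidal dose–response fits.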

Row | SMILES | IC50 [nM]
1 | CCCCCCCCCOc1cc([N+](=O)[O-])ccc1N(C)S(C)(=O)=O | 3960
2 | CCCCCCOc1cc([N+](=O)[O-])ccc1N(C)S(C)(=O)=O | 4490
3 | CN(c1ccc(NC(=O)c2ccccc2)cc1OCc1ccccc1)S(C)(=O)=O | 1770
4 | CCCOc1cc([N+](=O)[O-])ccc1NS(C)(=O)=O | 2510
5 | CN(c1ccc([N+](=O)[O-])cc1OCc1cccc2ccccc12)S(C)(=O)=O | 1170
6 | CN(c1ccc(N)cc1OCc1ccccc1)S(C)(=O)=O | 1100
7 | COc1ccc(COc2cc([N+](=O)[O-])ccc2NS(C)(=O)=O)cc1 | 7820
8 | CC(C)Oc1cc([N+](=O)[O-])ccc1NS(C)(=O)=O | 5870
9 | CC(=O)Nc1ccc([N+](=O)[O-])cc1OCc1ccccc1 | 1180
10 | CC(C)c1ccc(COc2cc([N+](=O)[O-])ccc2NS(C)(=O)=O)cc1 | 7450
11 | O=C(Nc1ccc([N+](=O)[O-])cc1OCc1ccccc1)c1ccc(-c2ccccc2)cc1 | > 25000
12 | CS(=O)(=O)Nc1ccc([N+](=O)[O-])cc1OCc1ccc2ccccc2c1 | 2170
13 | O=C(Nc1ccc([N+](=O)[O-])cc1OCc1ccccc1)C1CCCCC1 | > 25000
14 | CC(=O)Nc1ccc(N(C)S(C)(=O)=O)c(OCc2ccccc2)c1 | 16700
15 | O=C(Nc1ccc([N+](=O)[O-])cc1OCc1ccccc1)c1ccc(Cl)c(Cl)c1 | > 25000
16 | O=C(Nc1ccc([N+](=O)[O-])cc1OCc1ccccc1)c1ccc2ccccc2c1 | > 25000
17 | CS(=O)(=O)Nc1ccc([N+](=O)[O-])cc1OCC1CCCCC1 | 1210
18 | Cc1ccc(COc2cc([N+](=O)[O-])ccc2N(C)S(C)(=O)=O)cc1 | 2330

Row | SMILES | IC50 [nM]
19 | CC(C)Oc1cc([N+](=O)[O-])ccc1N(C)S(C)(=O)=O | 2810
20 | CN(c1ccc([N+](=O)[O-])cc1OCc1ccc2ccccc2c1)S(C)(=O)=O | 2680
21 | O=C(Nc1ccc([N+](=O)[O-])cc1OCc1ccccc1)c1cccc([N+](=O)[O-])c1 | > 25000
22 | CS(=O)(=O)Nc1ccc([N+](=O)[O-])cc1OCc1cccc2ccccc12 | 5740
23 | O=[N+]([O-])c1ccc(S(=O)(=O)Nc2ccc([N+](=O)[O-])cc2OCc2ccccc2)cc1 | 2170
24 | CCCCCCOc1cc([N+](=O)[O-])ccc1NS(C)(=O)=O | 2670
25 | CS(=O)(=O)Nc1ccc([N+](=O)[O-])cc1OCc1ccc(Br)cc1 | 5850
26 | CN(c1ccc([N+](=O)[O-])cc1OCc1ccc(Cl)cc1)S(C)(=O)=O | 2400
27 | CN(c1ccc([N+](=O)[O-])cc1OCc1ccc(F)cc1)S(C)(=O)=O | 1780
28 | Cc1ccc(S(=O)(=O)Nc2ccc([N+](=O)[O-])cc2OCc2ccccc2)cc1 | 17400
29 | CN(c1ccc([N+](=O)[O-])cc1OCc1ccc([N+](=O)[O-])cc1)S(C)(=O)=O | 490
30 | CS(=O)(=O)Nc1ccc([N+](=O)[O-])cc1OCc1ccccc1 | 2140
31 | O=C(Nc1ccc([N+](=O)[O-])cc1OCc1ccccc1)c1ccc([N+](=O)[O-])cc1 | > 25000
32 | O=C(Nc1ccc([N+](=O)[O-])cc1OCc1ccccc1)c1ccccc1 | > 25000
33 | Cc1ccc(COc2cc([N+](=O)[O-])ccc2NS(C)(=O)=O)cc1 | 1750
34 | N#Cc1ccc(C(=O)Nc2ccc([N+](=O)[O-])cc2OCc2ccccc2)cc1 | > 25000
35 | O=C(Nc1ccc([N+](=O)[O-])cc1OCc1ccccc1)c1ccc(Cl)c([N+](=O)[O-])c1 | > 25000

Other lines, results leading:

Row | IC50 [nM] | SMILES
36 | 680 | CS(=O)(=O)Nc1ccc([N+](=O)[O-])cc1OC1CCCCC1 [NS-398]
37 | 470 | COc1ccc(COc2cc([N+](=O)[O-])ccc2N(C)S(C)(=O)=O)cc1
38 | 910 | CCCCCCCCCOc1cc([N+](=O)[O-])ccc1NS(C)(=O)=O
39 | 690 | CN(c1ccc(NC(=O)c2ccc(Cl)c(Cl)c2)cc1OCc1ccccc1)S(C)(=O)=O
40 | 580 | CS(=O)(=O)Nc1ccc([N+](=O)[O-])cc1OCc1ccc(F)cc1
41 | 400 | CS(=O)(=O)Nc1ccc([N+](=O)[O-])cc1OCc1ccc([N+](=O)[O-])cc1
42 | 440 | CN(c1ccc([N+](=O)[O-])cc1OC1CCCC1)S(C)(=O)=O
43 | 440 | CN(c1ccc(NC(=O)c2ccc(C#N)cc2)cc1OCc1ccccc1)S(C)(=O)=O
44 | 330 | CN(c1ccc([N+](=O)[O-])cc1OCc1ccccc1-c1ccccc1)S(C)(=O)=O
45 | 120 | CN(c1ccc(NC(=O)c2ccc(-c3ccccc3)cc2)cc1OCc1ccccc1)S(C)(=O)=O
46 | 1070 | CN(c1ccc(NC(=O)c2ccc3ccccc3c2)cc1OCc1ccccc1)S(C)(=O)=O
47 | 520 | CN(c1ccc([N+](=O)[O-])cc1OCCc1ccccc1)S(C)(=O)=O
48 | 370 | Cc1ccc(C)c(COc2cc([N+](=O)[O-])ccc2NS(C)(=O)=O)c1
49 | 330 | CN(c1ccc([N+](=O)[O-])cc1OCc1ccc(Br)cc1)S(C)(=O)=O
50 | 650 | CN(c1ccc([N+](=O)[O-])cc1OCc1ccc(-c2ccccc2)cc1)S(C)(=O)=O
51 | 260 | CS(=O)(=O)Nc1ccc([N+](=O)[O-])cc1OCc1ccccc1-c1ccccc1
52 | 230 | CCC(CC)Oc1cc([N+](=O)[O-])ccc1N(C)S(C)(=O)=O
53 | 290 | CS(=O)(=O)Nc1ccc([N+](=O)[O-])cc1OCc1ccc(Cl)cc1
54 | 850 | CS(=O)(=O)Nc1ccc([N+](=O)[O-])cc1OCc1ccc(-c2ccccc2)cc1
55 | 230 | CS(=O)(=O)Nc1ccc([N+](=O)[O-])cc1OCCc1ccccc1
56 | 690 | CN(c1ccc(NC(=O)c2ccc(Cl)c([N+](=O)[O-])c2)cc1OCc1ccccc1)S(C)(=O)=O
57 | 300 | CCC(CC)Oc1cc([N+](=O)[O-])ccc1NS(C)(=O)=O
58 | 470 | CN(c1ccc([N+](=O)[O-])cc1OC1CCCCC1)S(C)(=O)=O
59 | 250 | CN(c1ccc(NC(=O)C2CCCCC2)cc1OCc1ccccc1)S(C)(=O)=O
60 | 810 | CN(c1ccc([N+](=O)[O-])cc1OCc1ccccc1)S(C)(=O)=O
61 | 870 | CS(=O)(=O)Nc1ccc([N+](=O)[O-])cc1OC1CCCC1
62 | 760 | CCCOc1cc([N+](=O)[O-])ccc1N(C)S(C)(=O)=O
63 | 960 | CN(c1ccc([N+](=O)[O-])cc1OCC1CCCCC1)S(C)(=O)=O

System: SK-BR-3
Assay: Cytotoxicity against human SKBR3 cells by diphenylamine DNA assay
Type: functional, cell-based
Settings: not given

Row | SMILES | Activity
64 | CC(C)c1ccc(COc2cc([N+](=O)[O-])ccc2N(C)S(C)(=O)=O)cc1 | Active
65 | Cc1ccc(C)c(COc2cc([N+](=O)[O-])ccc2N(C)S(C)(=O)=O)c1 | Active
